Test results as given in ChEMBL document CHEMBL1132449, “Pyrroloquinoxaline derivatives as high-affinity and selective 5-HT(3) receptor agonists: synthesis, further structure-activity relationships, and biological studies” (J Med Chem, 1999).

Legend:
[1] = molecular target: T1, Serotonin 3 (5-HT3) receptor (Rattus norvegicus, UniProt P35563+Q9JJ16); experiment: Binding affinity against 5-hydroxytryptamine 3 (5-HT3) receptor from rat cortical homogenate using [3H]zacopride as radioligand
T1 sequence (P35563 whole entry): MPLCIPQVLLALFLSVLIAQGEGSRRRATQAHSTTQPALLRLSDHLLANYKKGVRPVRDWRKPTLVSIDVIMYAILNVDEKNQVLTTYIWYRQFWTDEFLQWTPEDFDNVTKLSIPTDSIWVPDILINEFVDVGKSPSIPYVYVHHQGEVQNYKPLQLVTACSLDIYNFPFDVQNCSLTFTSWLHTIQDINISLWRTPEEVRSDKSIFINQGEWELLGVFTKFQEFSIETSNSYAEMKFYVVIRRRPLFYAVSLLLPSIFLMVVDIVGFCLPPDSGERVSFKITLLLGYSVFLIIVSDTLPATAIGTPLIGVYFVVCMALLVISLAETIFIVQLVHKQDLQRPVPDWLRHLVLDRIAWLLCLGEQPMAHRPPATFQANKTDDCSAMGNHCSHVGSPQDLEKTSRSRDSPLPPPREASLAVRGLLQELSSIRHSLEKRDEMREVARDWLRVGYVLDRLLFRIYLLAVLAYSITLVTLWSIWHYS
T1 sequence (Q9JJ16 whole entry): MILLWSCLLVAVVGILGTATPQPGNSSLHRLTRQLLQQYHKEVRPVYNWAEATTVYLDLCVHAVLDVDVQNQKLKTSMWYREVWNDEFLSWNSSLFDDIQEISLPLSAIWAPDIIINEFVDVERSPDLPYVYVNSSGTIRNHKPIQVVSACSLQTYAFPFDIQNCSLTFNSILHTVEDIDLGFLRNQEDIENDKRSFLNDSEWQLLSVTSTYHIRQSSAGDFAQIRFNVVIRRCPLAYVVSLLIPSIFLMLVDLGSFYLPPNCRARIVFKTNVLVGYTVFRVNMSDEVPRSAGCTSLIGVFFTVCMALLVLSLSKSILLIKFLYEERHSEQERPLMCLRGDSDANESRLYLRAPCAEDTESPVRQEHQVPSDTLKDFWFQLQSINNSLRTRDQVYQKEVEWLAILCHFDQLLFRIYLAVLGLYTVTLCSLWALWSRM
Procedure, shortened: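 Male rat cortices, stored at -80 °C, were homogenized in ice-cold 25 mM Tris HCl pH 7.4 and spun at 50000g. Membranes were preincubated 10 min at 37 °C, washed, and resuspended with 10 µM pargyline (10 mg tissue/sample). They were incubated with 0.4 nM (final) [3H]zacopride for 30 min at 25 °C, filtered through PEI-treated GF/B and counted. IC50 came from dose-inhibition curves, mean ± SEM of three determinations.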

[2] = molecular target: Serotonin 3 (5-HT3) receptor; experiment: Effective concentration against 5-Hydroxytryptamine 3 receptor by measuring [14C]guanidinium uptake on NG108-15 cells.; assay type: functional, cell-based
[3] = system: NG108-15; experiment: The compound was tested for efficacy against 5-Hydroxytryptamine 3 receptor by measuring [14C]guanidinium uptake on NG108-15 cells.; A = Agonist; assay type: functional, cell-based; conditions: filed as agonist
Procedure, shortened: (§1)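 NG108-15 cells, grown 2 days, were washed in HEPES saline pH 7.4. They were exposed 10 min at 37 °C to buffer (135 mM NaCl, 10 mM guanidinium) with […] [14C]guanidinium, 1 mM 5-HT, […] and/or 8 drug concentrations. Cells were washed in ice-cold choline buffer, dissolved in NaOH and counted by scintillation. Assays run in triplicate.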

[4] = system: NG108-15; experiment: The compound was tested for efficacy against 5-Hydroxytryptamine 3 receptor by measuring [14C]guanidinium uptake on NG108-15 cells; PA=Partial agonist; assay type: functional, cell-based; conditions: filed as partial agonist; procedure, shortened: as §1
[5] = molecular target: T1, Serotonin 3 (5-HT3) receptor; experiment: The compound was tested for binding affinity against 5-hydroxytryptamine 3 receptor from NG108-15 cells using [3H]zacopride as radioligand; assay type: cell-based
Procedure, shortened: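 NG108-15 cells were grown in DMEM with 10% inactivated FCS plus HAT at 37 °C, 10% CO2, harvested by shaking and pelleted. About 420 000 cells/sample in 50 mM Tris HCl pH 7.5 with 25 mM NaCl were incubated with 0.4 nM (final) [3H]zacopride for 60 min at 25 °C, then filtered and counted. IC50 is mean ± SEM of three determinations.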

[6] = molecular target: T2, 5-hydroxytryptamine receptor 2C (Rattus norvegicus, UniProt P08909); experiment: The compound was tested for the binding affinity against 5-hydroxytryptamine 2C receptor using [3H]Mesulergine as radioligand.
T2 sequence (P08909 whole entry): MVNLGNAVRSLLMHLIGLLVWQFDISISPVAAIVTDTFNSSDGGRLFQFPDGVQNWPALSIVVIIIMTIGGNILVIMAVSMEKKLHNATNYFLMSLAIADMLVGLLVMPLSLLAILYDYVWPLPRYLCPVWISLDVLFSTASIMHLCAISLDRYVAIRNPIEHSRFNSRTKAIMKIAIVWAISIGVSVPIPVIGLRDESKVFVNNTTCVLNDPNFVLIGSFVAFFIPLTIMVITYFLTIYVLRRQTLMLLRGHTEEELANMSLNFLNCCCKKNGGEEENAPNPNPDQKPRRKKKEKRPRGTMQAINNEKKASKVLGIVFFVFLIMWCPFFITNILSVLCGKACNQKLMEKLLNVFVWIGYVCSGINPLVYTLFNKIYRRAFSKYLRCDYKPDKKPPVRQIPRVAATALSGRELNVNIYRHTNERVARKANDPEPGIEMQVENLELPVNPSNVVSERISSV

[7] = molecular target: T1, Serotonin 3 (5-HT3) receptor; experiment: The compound was tested for the binding affinity against 5-hydroxytryptamine 3 receptor using [3H]zacopride as radioligand.; assay type: protein-complex assay
[8] = molecular target: T3, 5-hydroxytryptamine receptor 2A (Rattus norvegicus, UniProt P14842); experiment: The compound was tested for the binding affinity against 5-hydroxytryptamine 2A receptor using [3H]ketanserin as radioligand.
[9] = molecular target: T4, 5-hydroxytryptamine receptor 1A (Rattus norvegicus, UniProt P19327); experiment: The compound was tested for the binding affinity against 5-hydroxytryptamine 1A receptor using [3H]8-OH-DPAT as radioligand.
T4 sequence (P19327 whole entry): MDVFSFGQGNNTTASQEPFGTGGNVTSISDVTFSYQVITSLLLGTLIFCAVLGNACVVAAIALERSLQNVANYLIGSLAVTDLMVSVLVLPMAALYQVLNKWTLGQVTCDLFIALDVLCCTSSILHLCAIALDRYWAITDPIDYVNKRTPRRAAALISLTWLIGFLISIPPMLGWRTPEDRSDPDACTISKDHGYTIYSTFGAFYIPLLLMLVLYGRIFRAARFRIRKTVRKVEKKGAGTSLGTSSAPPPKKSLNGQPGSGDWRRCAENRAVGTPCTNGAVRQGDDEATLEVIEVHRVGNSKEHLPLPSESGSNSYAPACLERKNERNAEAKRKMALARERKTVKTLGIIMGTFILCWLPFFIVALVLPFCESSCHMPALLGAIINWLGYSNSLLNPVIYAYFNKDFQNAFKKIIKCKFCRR

[10] = molecular target: T5, 5-hydroxytryptamine receptor 4 (Cavia porcellus, UniProt O70528); experiment: The compound was tested for the binding affinity against 5-hydroxytryptamine 4 receptor using [3H]GR-113808 as radioligand.
[11] = molecular target: T6, 5-hydroxytryptamine receptor 1B (Rattus norvegicus, UniProt P28564); experiment: The compound was tested for the binding affinity against 5-hydroxytryptamine 1B receptor using [3H]5-HT as radioligand.
[12] = The compound was tested for brain to plasma partition in rat; assay type: ADME, organism-based; conditions: brain and plasma, read-out: AUC ratio
Procedure, shortened: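 Male CD-COBS rats (175-200 g) received hydrochloride salts in saline i.v. at 5 mg/kg and were killed 60, 120 and 180 min after dosing. Plasma and brain levels were measured by HPLC-UV (254 nm) after liquid-liquid or solid-phase extraction with an internal standard. The ratio is brain-to-plasma AUC_t, 2-3 rats per point.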

[13] = molecular target: T1, Serotonin 3 (5-HT3) receptor; experiment: The compound was tested for the binding affinity against 5-hydroxytryptamine 3 receptor using [3H]zacopride as radioligand; assay type: protein-complex assay
[14] = molecular target: T5, 5-hydroxytryptamine receptor 4; experiment: The compound was tested for the binding affinity against 5-hydroxytryptamine 4 receptor using [3H]GR-113808 as radioligand
Procedure, shortened: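 Male guinea pig striatal membranes, washed and preincubated at 37 °C, were incubated with 0.1 nM (final) [3H]GR113808 for 30 min at 37 °C.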

[15] = molecular target: T3, 5-hydroxytryptamine receptor 2A; experiment: The compound was tested for the binding affinity against 5-hydroxytryptamine 2A receptor using [3H]ketanserin as radioligand
[16] = molecular target: T2, 5-hydroxytryptamine receptor 2C; experiment: The compound was tested for the binding affinity against 5-hydroxytryptamine 2C receptor using [3H]mesulergine as radioligand
[17] = molecular target: T6, 5-hydroxytryptamine receptor 1B; experiment: The compound was tested for the binding affinity against 5-hydroxytryptamine 1B receptor using [3H]5-HT as radioligand

T5 sequence (O70528 whole entry): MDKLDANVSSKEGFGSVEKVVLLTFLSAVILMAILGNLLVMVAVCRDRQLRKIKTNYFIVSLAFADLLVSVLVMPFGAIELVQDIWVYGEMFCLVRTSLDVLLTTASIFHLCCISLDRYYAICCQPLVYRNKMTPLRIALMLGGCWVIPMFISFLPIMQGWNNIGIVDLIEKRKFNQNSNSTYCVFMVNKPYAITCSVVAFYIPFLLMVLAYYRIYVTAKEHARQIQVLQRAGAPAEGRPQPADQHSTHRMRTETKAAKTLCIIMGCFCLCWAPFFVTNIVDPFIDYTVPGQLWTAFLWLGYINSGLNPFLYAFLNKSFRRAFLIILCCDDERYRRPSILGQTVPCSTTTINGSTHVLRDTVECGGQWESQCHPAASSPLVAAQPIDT
T3 sequence (P14842 whole entry): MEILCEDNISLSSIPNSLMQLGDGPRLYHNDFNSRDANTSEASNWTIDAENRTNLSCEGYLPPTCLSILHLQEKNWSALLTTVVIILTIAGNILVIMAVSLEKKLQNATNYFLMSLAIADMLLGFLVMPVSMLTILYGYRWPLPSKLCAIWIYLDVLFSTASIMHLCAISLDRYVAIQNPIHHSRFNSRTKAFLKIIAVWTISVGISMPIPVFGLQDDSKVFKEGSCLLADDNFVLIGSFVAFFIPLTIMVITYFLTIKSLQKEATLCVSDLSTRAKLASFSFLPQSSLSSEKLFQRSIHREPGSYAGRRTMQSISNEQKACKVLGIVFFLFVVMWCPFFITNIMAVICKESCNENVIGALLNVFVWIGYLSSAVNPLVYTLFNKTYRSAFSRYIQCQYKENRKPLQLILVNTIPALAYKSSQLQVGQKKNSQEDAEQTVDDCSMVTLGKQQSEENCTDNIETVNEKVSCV
T6 sequence (P28564 whole entry): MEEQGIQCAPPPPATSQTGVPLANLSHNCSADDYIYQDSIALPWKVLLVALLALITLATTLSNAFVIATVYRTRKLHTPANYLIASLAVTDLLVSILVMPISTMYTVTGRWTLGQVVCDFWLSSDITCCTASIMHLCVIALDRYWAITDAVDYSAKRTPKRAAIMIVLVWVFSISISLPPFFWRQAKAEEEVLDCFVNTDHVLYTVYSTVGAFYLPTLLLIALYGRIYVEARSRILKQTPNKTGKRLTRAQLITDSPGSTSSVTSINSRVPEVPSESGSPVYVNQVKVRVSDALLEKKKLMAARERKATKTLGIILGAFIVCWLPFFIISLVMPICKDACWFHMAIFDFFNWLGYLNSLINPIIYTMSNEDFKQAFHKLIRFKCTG

Row | Compound | IC50 [1] [µM] | EC50 [2] [µM] | other results
1 | Cc1cc2nc(N3CCN(Cc4ccccc4)CC3)c3cccn3c2cc1C | 0.044 | – | –
2 | Cc1cccc2nc(N3CCN(Cc4ccccc4)CC3)c3cccn3c12 | 0.0088 | 0.012 | Efficacy [3]: Agonist
3 | Fc1ccc2c(c1)nc(N1CCN(Cc3ccco3)CC1)c1cccn12 | 0.011 | 0.0066 | Efficacy [4]: Partial agonist
4 | c1csc(CN2CCN(c3nc4cccnc4n4cccc34)CC2)c1 | 0.0036 | – | IC50 [5]: 0.0064 µM; Ki [6]: > 10 µM; Ki [7]: 0.00316 µM; Ki [8]: 1.58 µM; Ki [9]: > 10 µM; Ki [10]: > 10 µM; Ki [11]: 3.98 µM
5 | Cc1[nH]c2ccc(O)cc2c1CCN | – | – | Ki [7]: 0.2 µM
6 | OCCN1CCN(c2nc3cccc(F)c3n3cccc23)CC1 | 0.0082 | 0.054 | Ki [6]: 2 µM; Kp [12]: 20.3; Ki [13]: 0.00794 µM; Ki [8]: 0.501 µM; Ki [9]: 0.501 µM; Ki [10]: > 10 µM; Ki [11]: 1.58 µM; Efficacy [4]: Partial agonist
7 | Cc1ccc2c(c1)nc(N1CCNCC1)c1cccn12 | 0.0164 | – | –
8 | Fc1cccc2nc(N3CCN(CC4N=NN=N4)CC3)c3cccn3c12 | 0.69 | – | –
9 | Fc1cccc2nc(N3CCN(Cc4cccs4)CC3)c3cccn3c12 | 0.06 | – | –
10 | CN1CCN(C2=NC=CN3CCN=C23)CC1 | 3.65 | – | –
11 | CN1CCN(c2nc3ccccc3n3ccnc23)CC1 | 0.0038 | 0.015 | Efficacy [3]: Agonist
12 | N#CCN1CCN(c2nc3cccc(F)c3n3cccc23)CC1 | 3.8 | – | Kp [12]: 0.1
13 | Clc1cc2nc(N3CCN(Cc4ccccc4)CC3)c3cccn3c2cc1Cl | 0.118 | – | –
14 | O=C(O)CN1CCN(c2nc3cccc(F)c3n3cccc23)CC1 | 0.92 | – | –
15 | Cc1ccc2c(c1)nc(N1CCN(Cc3ccccc3)CC1)c1cccn12 | 0.024 | – | –
16 | Cc1cc2nc(N3CCN(C)CC3)c3cccn3c2cc1C | 0.03 | – | –
17 | CN1CCN(c2nc3cc(O)ccc3n3cccc23)CC1 | 0.00067 | 0.0016 | Efficacy [3]: Agonist
18 | CN1CCN(c2nccn3cccc23)CC1 | 1.93 | – | –
19 | CN1CCN(c2nc3cccnc3n3cccc23)CC1 | 0.001 | – | IC50 [5]: 0.0054 µM
20 | CN1CCN(c2nc3cc(F)ccc3n3ccnc23)CC1 | 0.0052 | 0.0072 | Efficacy [3]: Agonist

Row | Compound | IC50 [1] [µM] | EC50 [2] [µM] | other results
21 | Fc1ccc2c(c1)nc(N1CCN(Cc3ccccc3)CC1)c1cccn12 | 0.013 | 0.0042 | Efficacy [4]: Partial agonist
22 | OCCN1CCN(c2nc3cccnc3n3ccnc23)CC1 | 0.038 | – | –
23 | CN1CCN(c2nc3cc(F)ccc3n3cccc23)CC1 | – | 0.003 | Efficacy [3]: Agonist
24 | c1cnc2nc(N3CCNCC3)c3cccn3c2c1 | 0.0031 | – | –
25 | CN1[C@@H]2CC[C@H]1C[C@@H](OC(=O)c1cc(Cl)cc(Cl)c1)C2 [BEMESETRON] | 0.097 | – | –
26 | c1ccc2nc(N3CCNCC3)ccc2c1 [QUIPAZINE] | 0.0038 | – | Ki [6]: 0.316 µM; Ki [7]: 0.00631 µM; Ki [8]: 0.794 µM; Efficacy [4]: Partial agonist
27 | OCCN1CCN(c2nc3cc(F)ccc3n3cccc23)CC1 | 0.0026 | 0.0024 | Efficacy [3]: Agonist
28 | CN1CCN(c2nc3cc(Cl)c(Cl)cc3n3cccc23)CC1 | 0.097 | – | –
29 | c1ccc(CN2CCN(c3nc4ncccc4n4cccc34)CC2)cc1 | 0.0022 | 0.0042 | Kp [12]: 2.1; Ki [13]: 0.002 µM; Ki [14]: > 10 µM; Ki [15]: 0.794 µM; Ki [9]: > 10 µM; Ki [16]: > 10 µM; Ki [17]: > 10 µM; Efficacy [4]: Partial agonist
30 | CN1CCN(c2nc3cccnc3n3ccnc23)CC1 | 0.0066 | – | –
31 | Fc1ccc2c(c1)nc(N1CCN(Cc3cccs3)CC1)c1cccn12 | 0.012 | – | –
32 | Cc1cc2nc(N3CCNCC3)c3cccn3c2cc1C | 0.113 | – | –
33 | CN1CCN(c2nc3cc(C#N)ccc3n3cccc23)CC1 | 0.104 | – | –
34 | CN1CCN(c2nc3ccccc3c3ccnn23)CC1 | 0.0016 | 0.0027 | Efficacy [3]: Agonist
35 | Cc1cccc2nc(N3CCN(Cc4ccc(Br)s4)CC3)c3cccn3c12 | 0.104 | – | –
36 | Fc1ccc2c(c1)nc(N1CCN(Cc3ccc(Br)o3)CC1)c1cccn12 | 0.148 | – | –
37 | c1csc(CN2CCN(c3nc4ccccc4n4cccc34)CC2)c1 | 0.022 | – | –
38 | CN1CCN(c2nc3cc(OCc4ccccc4)ccc3n3cccc23)CC1 | 0.225 | – | –
39 | c1ccc(CN2CCN(c3nc4cccnc4n4cccc34)CC2)cc1 | 0.0023 | 0.032 | Efficacy [4]: Partial agonist
40 | Fc1cccc2nc(N3CCN(Cc4ccc5ccccc5c4)CC3)c3cccn3c12 | 0.78 | – | Kp [12]: 2.8
